In the library only some 4.9% were active in any assay of this set; here they are far more common.
CHT inh: inhibitors of human choline transporter CHT. B-score at 10 µM. 310,000 compounds, 0.86% hits. CHT-expressing cells, membrane potential dye, choline response; hits give low values. AID 488975, 2010;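 active = B-score over 3 SD under the library average, and starting fluorescence ratio not unusually high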;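 also: choline stimulus applied at its EC90 after an EC20 pre-addition; B-score computed on integrated fluorescence ratio after choline addition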
Target sequence (Q9GZV3 whole entry, looked up): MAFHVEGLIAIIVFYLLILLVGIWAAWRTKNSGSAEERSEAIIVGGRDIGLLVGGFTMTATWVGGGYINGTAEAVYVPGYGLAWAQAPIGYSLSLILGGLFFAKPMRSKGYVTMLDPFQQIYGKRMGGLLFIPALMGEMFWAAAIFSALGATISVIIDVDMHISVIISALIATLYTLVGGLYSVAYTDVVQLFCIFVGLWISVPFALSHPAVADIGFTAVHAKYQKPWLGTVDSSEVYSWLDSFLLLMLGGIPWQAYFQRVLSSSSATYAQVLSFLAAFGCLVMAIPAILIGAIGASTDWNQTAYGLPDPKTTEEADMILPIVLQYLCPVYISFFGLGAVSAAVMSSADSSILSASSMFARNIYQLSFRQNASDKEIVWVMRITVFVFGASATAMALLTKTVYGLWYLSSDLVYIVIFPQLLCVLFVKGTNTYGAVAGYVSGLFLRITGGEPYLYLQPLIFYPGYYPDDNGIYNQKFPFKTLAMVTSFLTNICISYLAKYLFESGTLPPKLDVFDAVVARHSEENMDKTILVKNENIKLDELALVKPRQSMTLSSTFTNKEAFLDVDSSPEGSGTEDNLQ
CHT PAM: CHT positive allosteric modulators, primary screen, cell-based, membrane potential dye, choline EC20; CHT-expressing cells; hits give high values; LV-AA mutant CHT in HEK293 cells; B-score at 10 µM; 310,000 compounds, 0.49% hits; AID 488977, 2010;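 active = initial fluorescence not abnormally high and integrated response B-score, plate-corrected, over 3 SD above library mean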
Lipid droplet: inhibitors of hepatocyte lipid droplet formation, primary screen, imaging, high-throughput imaging, BODIPY stain; AML12 mouse hepatocytes, oleate lipid droplets; inhibition, % at 6.5 µM; 240,000 compounds, 0.4% hits; AID 1656, 2009;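 active = lipid droplet intensity inhibited by at least 50%, with more than 500 cells counted; inconclusive = wells with under 300 cells, treated as cytotoxic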
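Assay system: AML12 hepatocytes (mouse); Probe or stimulus: oleic acid at 100 µM to induce lipid droplet formation; Dosing: compound at 6.5 µM only; Schedule: compound with oleate, overnight; Detection: fluorescence imaging, 20x objective, two fields per well; Measure: % inhibition of lipid droplet signal.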
PHOSPHO1 inh: PubChem AID 1565 | Phosphoethanolamine/phosphocholine phosphatase (Homo sapiens), Q8TCT1 | recombinant PHOSPHO1, absorbance phosphatase assay | inhibition, % at 13.3 µM | 290,000 compounds, 1.1% hits; in the data active = inhibition above about 60%
HSF1 inhib: HSF1 inhibitors in luciferase reporter cells, primary screen, cell-based, NIH3T3, luminescence; NIH3T3-HGL HSE-luciferase, MG132-induced, luminescence 8 h; hits give low values; activity change, negative = inhibition, % at 7.5 µM (by protocol); 300,000 compounds, 0.77% hits; AID 2098, 2009;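 active = more than half of replicate wells show activity change below -50%, luminescence cut by over half; inconclusive = some wells, but at most half, below -50%; inactive = no replicate well below -50%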;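 also: luciferase reports HSF-1 transcriptional activity via heat shock element; 0% = median of DMSO wells and -100% = zero luminescence signal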
HSF1 activator: HSF-1 activators, primary screen, NIH3T3-HGL cells, MG132 stress, luminescence, single point | activation, % at 9 µM | NIH3T3-HGL HSF-1 luciferase reporter, 8 h; 100% = twice DMSO control signal | 300,000 compounds, 1.7% hits;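 active = mean replicate activation of at least 50% with a set share of replicates each reaching 50%; inconclusive = only one of those two conditions met; inactive = mean below 50% and too few replicates reaching it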;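 also: 0% = median of the neutral control wells and 100% = twice that signal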
* marks the source's active call; other numbers are inactive results; i = inactive; ? = inconclusive; . = no result shown.

SMILES | CHT inh | CHT PAM | Lipid droplet | PHOSPHO1 inh | HSF1 inhib | HSF1 activator
O=C(N/N=C/c1ccc(Cl)c([N+](=O)[O-])c1)c1cc(-c2ccccc2)nc2ccccc12 | i | i | 25.1 | -5.3 | 60.2 | 128.2*
CCc1nnc(NC(=O)C2Cc3ccccc3CN2S(=O)(=O)c2ccc(C)cc2)s1 (stereo not given) | i | i | . | -49.1 | 25.1 | 57.5*
COc1ccc(C(CNC(=O)COc2ccc(Br)cc2F)N2CCCC2)cc1 (stereo not given) | i | i | -5.4 | -21.7 | 6.0 | -0.5
CCOC(=O)c1c(C)[nH]c(C(=O)COC(=O)CSC)c1C | i | i | -3.5 | 2.7 | 15.7 | 25.6
CC(OC(=O)C1CSC2(C)CCC(=O)N12)C(=O)Nc1cccc(C#N)c1 (stereo not given) | i | i | . | . | 2.6 | 4.4
COc1cc(C(=O)Nc2cc3c(cc2N2CCCCC2)n(C)c(=O)n3C)cc(OC)c1OC | i | i | -36.4 | -1.2 | 4.6 | 19.7
Cn1c(-c2ccccc2)cnc1SCC(=O)N1CCCc2ccccc21 | i | i | -23.1 | -23.9 | 16.9 | 66.8*
Cc1ccc(NC(=O)Cn2cc(C=O)c3ccccc32)cc1 | i | i | -5.8 | -13.0 | -1.6 | 1.4
Clc1ccccc1-c1nc(-c2ccccc2)n[nH]1 | i | i | . | 6.1 | 24.0 | 53.9*
CN(/C(=N\S(=O)(=O)c1ccccc1)C(F)(F)F)c1ccccc1 | i | i | . | 32.3 | -56.1* | -63.5
Cc1ccc(CCS(=O)(=O)c2ccc(C(C)(C)C)cc2)cn1 | i | i | -1.6 | 30.2 | -7.1 | 6.4
COc1cc(C(CCN2CCCC2)c2c(OC)cc(OC)c3ccc(=O)oc23)cc(OC)c1OC (stereo not given) | i | i | -5.4 | 35.7 | 0.2 | 2.9
Cc1nnc(NC(=O)CS(=O)(=O)Cc2ccccc2)s1 | . | . | -19.6 | 30.7 | 4.3 | 1.8
CCN(CC)S(=O)(=O)c1ccc(N2CCCCC2)c(NC(=O)C2CCN(C(=O)c3ccc(F)cc3)CC2)c1 | i | i | . | . | 7.1 | -0.9
CCOC(=O)c1c(NC(=O)C2C3CCC(O3)C2C(=O)O)sc2c1CCC(CC)C2 (stereo not given) | i | i | 1.7 | 52.8 | -0.3 | 12.0
CN(C(=O)c1cc2ccccc2cc1O)C1CCCCC1 | i | i | -6.0 | 13.7 | 8.8 | -5.9
C[C@H](Nc1ncnc2sc3c(c12)CCC3)C(=O)O | i | i | . | 66.4* | -8.0 | -6.8
Oc1ccc(-c2csc(Nc3ncccn3)n2)cc1 | i | i | 2.9 | 39.7 | 44.4 | 59.6*
Cc1cc(=O)[nH]c(N/N=C/c2ccc(-c3ccc([N+](=O)[O-])cc3)o2)n1 | i | i | 4.7 | 20.0 | -6.8 | 9.7
Cc1ccc(C(C2=C(O)CC(C)(C)CC2=O)C2C(=O)CC(C)(C)CC2=O)s1 (stereo not given) | i | i | . | 22.9 | 4.1 | -3.0
COc1ccc(NC(=O)CN2CCN(CC#N)CC2)cc1 | i | i | 1.2 | 8.5 | 1.4 | 10.8
COC(=O)CNC(=O)Cn1cnc2sc(C)c(S(=O)(=O)N3CCN(c4ccccc4OC)CC3)c2c1=O | i | i | -13.5 | 27.0 | -6.2 | -4.0
Cc1cc(C(=O)CSc2nnnn2-c2ccccc2)c(C)n1CCc1ccccc1 | i | i | 19.4 | 83.7* | -1.7 | 17.6
Cc1ccccc1C(=O)N1CCN=C1SCc1ccc([N+](=O)[O-])cc1 | i | i | -0.1 | 68.5* | 1.2 | 9.8
NC(=O)c1nsc(C(=O)N(c2ccccc2)C(C(=O)NCC2CCCO2)c2cccs2)c1N (stereo not given) | i | i | -4.7 | 5.3 | 40.8 | 72.5*
SMILES | CHT inh | CHT PAM | Lipid droplet | PHOSPHO1 inh | HSF1 inhib | HSF1 activator
Cc1ccc(COc2ccsc2C(=O)O)cc1 | . | . | -8.5 | 60.9* | . | .
O=C(CNC(=O)c1ccc(Br)cc1)OCc1cc([N+](=O)[O-])cc2c1OCOC2 | i | i | 20.0 | 68.1* | 0.4 | 3.8
Cc1ccccc1-c1cc(-c2ccccc2O)on1 | i | i | . | 17.7 | 29.6 | 33.0
Cc1cc(C)c(NC(=O)Cn2nnc(C(=O)NCc3cccs3)c2N)c(C)c1 | i | i | . | -1.2 | -5.1 | 17.0
CCc1ccccc1-n1c(-c2ccncc2)n[nH]c1=S | i | i | . | 90.0* | 5.1 | -1.6
Cc1cc([N+](=O)[O-])cc2c1-c1ncccc1C2=Nc1ccccc1 | i | i | 2.3 | -1.1 | 2.1 | 4.9
Cc1cc2ccccc2nc1SCC(=O)Nc1nc(-c2ccccc2)cs1 | i | i | . | -4.2 | -9.9 | -9.1
CC1CCCCN1C(=O)c1cc(F)c(F)cc1Cl (stereo not given) | i | i | -5.5 | 25.1 | -6.2 | 0.2
O=C(NC1CCCCC1)NC1CCN(C(=S)NCc2ccco2)CC1 | i | i | . | 81.6* | 5.4 | 33.3
O=C(NCc1ccncc1)C(=O)NCC1OCCN1S(=O)(=O)c1ccc(Cl)cc1 (stereo not given) | i | i | -17.2 | -105.6 | 1.5 | 2.9
CC1CCc2nc(/C(C#N)=C/c3ccncc3)sc2C1 (stereo not given) | i | i | -28.1 | 20.1 | 63.5 | 97.5*
Cc1cc(C)cc(NC(=O)c2ccc(CSc3nnc(C)s3)cc2)c1 | i | i | . | 33.0 | 38.0 | 69.5*
Cc1ccc(C(=O)NCC(=O)OCC(=O)NC2CCS(=O)(=O)C2)cc1C (stereo not given) | i | i | 21.9 | -7.8 | 4.4 | -0.9
Nn1c(SCC(=O)Nc2ccccc2F)nnc1-c1cccnc1 | i | i | . | 68.8* | 6.6 | -3.9
COCCN1Cc2cccc(C(=O)NCC3CCN(CC(C)C)C3)c2C1=O (stereo not given) | i | i | -2.5 | -6.8 | -8.2 | 2.9
Fc1ccc(/C=C2\CCCC3=C2Nc2ncnn2C3c2ccc(F)cc2)cc1 (stereo not given) | i | i | . | 18.2 | 65.9 | 98.3*
O=C(Nc1nc(-c2cccs2)cs1)c1ccc(S(=O)(=O)N2CCCCC2)cc1 | i | i | -0.8 | 19.9 | -60.6* | -69.8
Nc1nc(Nc2ccccc2)sc1C(=O)c1ccccc1 | i | i | 5.3 | 17.7 | 25.2 | 62.1*
CCCOC(=O)c1ccc(-c2ccc(C=O)o2)cc1 | i | i | -29.4 | 9.7 | 29.3 | 65.6*
C=CCNC(=S)NNC(=O)c1ccc(OC(C)C)cc1 | i | i | . | 71.5* | -1.6 | 5.2
Cc1cc(Sc2nnc(N)s2)c2ccccc2n1 | i | i | -5.3 | 3.3 | 108.3 | 136.0*
O=C1ON=C(c2ccccc2)/C1=C\c1ccco1 | i | i | 4.4 | 32.7 | 0.8 | -14.7
